According to ChEMBL document CHEMBL2202972, “Synthesis and biological evaluation of 2-substituted-4-(3',4',5'-trimethoxyphenyl)-5-aryl thiazoles as anticancer agents” (Bioorg Med Chem, 2012):

Experiments:
A549 = test: Antiproliferative activity against human A549 cells after 72 hrs by MTT assay; type: functional, cell-based; settings: A549, 72 h
HL-60 = test: Antiproliferative activity against human HL60 cells after 72 hrs by MTT assay; type: functional, cell-based; settings: HL-60, 72 h
HeLa = test: Antiproliferative activity against human HeLa cells after 72 hrs by MTT assay; type: functional, cell-based
HT-29 = test: Antiproliferative activity against human HT-29 cells after 72 hrs by MTT assay; type: functional, cell-based; settings: HT-29, 72 h
Jurkat = test: Antiproliferative activity against human Jurkat cells after 72 hrs by MTT assay; type: functional, cell-based
Outline: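 Cells seeded at 8 × 10³ per well and incubated 18 h at 37 °C, 5% CO₂, then exposed to a range of compound concentrations for 72 h at 37 °C. Jurkat and HL-60 were grown in RPMI-1640, the others in DMEM, with penicillin, streptomycin and 10% FBS. DMSO stocks (10 mM); DMSO ≤0.25% final. Viability by MTT. […] Mean ± SE of ≥3 independent experiments.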

MCF7 = test: Antiproliferative activity against human MCF7 cells after 72 hrs by MTT assay; type: functional, cell-based; settings: MCF7, 72 h
Bos taurus = organism: Bos taurus; test: Displacement of [3H]colchicine from tubulin in bovine brain at 5 uM DEAE-cellulose filter method
[1] = Inhibition of bovine brain tubulin polymerization preincubated for 15 mins by turbidimetric analysis; design: species or system Bos taurus
Outline: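 Bovine brain tubulin (10 μM) in glutamate buffer preincubated with varying compound concentrations for 15 min at 30 °C, then chilled to 0 °C. GTP 0.4 mM added and mixtures warmed to 30 °C in a spectrophotometer; assembly followed by turbidity at 350 nm.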

CCRF-CEM = test: Resistance ratio of IC50 for human vinblastine-resistant CEM/VBL100 cells overexpressing P-glycoprotein to IC50 for human CEM cells; type: functional

SMILES	IC50 (A549)	IC50 (HL-60)	IC50 (HeLa)	IC50 (HT-29)	IC50 (Jurkat)	IC50 (MCF7)	inhibition (Bos taurus)	IC50 [1]	Ratio IC50 (CCRF-CEM)
CNc1nc(-c2cc(OC)c(OC)c(OC)c2)c(-c2ccc(C(F)(F)F)cc2)s1	4.57 µM	3.17 µM	3.4 µM	1.24 µM	3.01 µM	7.29 µM			
COc1cc(-c2nc(C)sc2-c2ccc(C)cc2)cc(OC)c1OC	1.95 µM	1.51 µM	1.1 µM	0.722 µM	0.517 µM	1.74 µM			
CCOc1ccc(-c2sc(C)nc2-c2cc(OC)c(OC)c(OC)c2)cc1	3.32 µM	0.253 µM	1.87 µM	0.487 µM	1.74 µM	0.0423 µM	51%	1.2 µM	
CNc1nc(-c2cc(OC)c(OC)c(OC)c2)c(-c2ccc3ccccc3c2)s1	0.151 µM	0.143 µM	0.128 µM	0.0382 µM	0.0511 µM	0.0211 µM	78%	0.96 µM	
COc1cc(-c2nc(N(C)C)sc2-c2ccc(C)cc2)cc(OC)c1OC	3.96 µM	3.48 µM	4.14 µM	3.92 µM	6.66 µM	> 10 µM		> 20 µM	
COc1ccc(-c2sc(C)nc2-c2cc(OC)c(OC)c(OC)c2)cc1	2.56 µM	3.43 µM	0.5 µM	1.42 µM	1.76 µM	0.606 µM			
CC[C@]1(O)C[C@@H]2CN(CCc3c([nH]c4ccccc34)[C@@](C(=O)OC)(c3cc4c(cc3OC)N(C)[C@H]3[C@@](O)(C(=O)OC)[C@H](OC(C)=O)[C@]5(CC)C=CCN6CC[C@]43[C@@H]65)C2)C1 [VINBLASTINE]									256.2
COc1cc(-c2nc(N(C)C)sc2-c2ccc(C(F)(F)F)cc2)cc(OC)c1OC	> 10 µM	> 10 µM	> 10 µM	> 10 µM	> 10 µM	> 10 µM		> 20 µM	
